TNAP inh noacc – human TNAP enzyme inhibitors, primary screen, biochemical, luminescent, no phosphate acceptor, uHTS | purified TNAP, CDP-star luminescence, 30 min | inhibition, % at 20 µM | hit rate 0.26% among 200,000 | AID 1012, 2008;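 active = tissue-nonspecific alkaline phosphatase inhibition above about 50% at 20 µM in the single-dose screen, limit read from the data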;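 note: 0% = DMSO negative control and 100% = EDTA positive control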
Target sequence (P05186 whole entry, looked up): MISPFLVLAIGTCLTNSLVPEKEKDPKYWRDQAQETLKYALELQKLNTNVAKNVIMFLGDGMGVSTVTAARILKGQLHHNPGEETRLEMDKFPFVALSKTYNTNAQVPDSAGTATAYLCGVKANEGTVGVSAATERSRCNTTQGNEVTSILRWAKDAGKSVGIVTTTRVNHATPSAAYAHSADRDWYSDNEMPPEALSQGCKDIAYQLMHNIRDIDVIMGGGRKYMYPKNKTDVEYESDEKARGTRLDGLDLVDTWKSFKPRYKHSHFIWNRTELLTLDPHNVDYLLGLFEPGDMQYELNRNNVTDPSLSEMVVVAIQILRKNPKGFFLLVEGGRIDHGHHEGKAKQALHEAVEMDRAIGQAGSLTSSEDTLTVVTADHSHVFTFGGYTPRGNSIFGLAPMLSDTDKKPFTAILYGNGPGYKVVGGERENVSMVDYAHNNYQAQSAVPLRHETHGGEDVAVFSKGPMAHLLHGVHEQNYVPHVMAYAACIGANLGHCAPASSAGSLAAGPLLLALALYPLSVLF
bCat KO growth – primary screen for growth suppressors in beta-catenin knockout HCT116 cells (colon tumor, human); HCT116 beta-catenin knockout viability, CellTiter-Glo, 60 h; active compounds read low; viability, % at 10 µM; hit rate 1.5% among 140,000;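 active = viability at or under a set limit, the compound median less 4 SD, cut at about 6% in these data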;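 note: 0% = Hyamine 1622 control at 20 µM and 100% = untreated cell control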
TNAP inh hi DEA – human TNAP enzyme inhibitors, primary screen, biochemical, luminescent, high phosphate acceptor level, uHTS; Alkaline phosphatase, tissue-nonspecific isozyme (Homo sapiens), P05186; purified TNAP, CDP-star luminescence, 1 M DEA; inhibition, % at 20 µM; hit rate 0.03% among 200,000;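 active = over 50% inhibition of tissue-nonspecific alkaline phosphatase at 20 µM in the single-dose screen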;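 note: plate controls were DMSO wells for no effect and EDTA-quenched wells as full inhibition for full effect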
TNAP act hiacc – TNAP activators at high phosphate acceptor level, primary screen, biochemical, luminescence, uHTS; Alkaline phosphatase, tissue-nonspecific isozyme (Homo sapiens), P05186; purified TNAP, CDP-star luminescence, 1 M DEA, 30 min; active compounds read high; 0 = EDTA background, 1 = DMSO-only activity; activation factor at 20 µM; 200,000 tested, under 10 active; AID 1136, 2008;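 active = activation factor at least 2 at 20 µM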
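Dosing: 20 µM single point. System: human TNAP. Amount: TNAP 1/800 final. Incubation: 30 min, room temperature. Read-out: TNAP activation factor scaled between EDTA and DMSO control wells. Signal: luminescence from CDP-star hydrolysis. Medium: 1 M DEA, pH 9.8, Mg2+, Zn2+. Control set: EDTA negative control, DMSO positive control.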
HCT116 PTEN-null – growth suppression of PTEN-null HCT116, primary screen, cell-based, CellTiter-Glo. hit rate 1.2% among 140,000. viability, % at 10 µM. HCT116 PTEN-null viability, 60 h; active compounds read low;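 active = viability at or below a set limit, 4 SD under the median of all tested compounds, cut at about 3.7% in these data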;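 note: PTEN knockout HCT116 line with beta catenin targeted HCT116 as companion control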
Lmaj promast – Leishmania major promastigote growth inhibition, primary screen; Leishmania major promastigotes, resazurin fluorescence viability; hit rate 9% among 200,000; inhibition, % at 10 µM; in the data active = inhibition above about 50%;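 note: promastigotes grown with compound for 44 hours at 28 °C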
An asterisk follows results filed as active; / = no result given. A selection: hits, their analogues and other compounds. The true share with any hit is near 9.6%.

SMILES | TNAP inh noacc | bCat KO growth | TNAP inh hi DEA | TNAP act hiacc | HCT116 PTEN-null | Lmaj promast
CCOc1ccc(NC2=C(Cl)C(=O)N(Cc3ccccc3)C2=O)cc1 | 14 | 77 | 3 | 1 | 77 | 12
COCC(=O)n1nc(-c2ccccc2)nc1NCc1cccs1 | 54* | / | 15 | 0.9 | / | -2
CC(=O)c1nnn(-c2ccc([N+](=O)[O-])cc2)c1C | -15 | / | -9 | 1.1 | / | -2
CC(C)(C)NC(=O)COC(=O)/C=C/c1ccc(F)cc1 | 1 | 105 | -2 | 1 | 91 | -6
COc1cc(/C=C/C(=O)OC(C)C(=O)Nc2c(C)n(C)n(-c3ccccc3)c2=O)ccc1OCC#N (stereo not given) | -4 | / | -3 | 1 | / | -16
Cc1ccc(-c2nn3c(C)nnc3c3ccccc23)cc1S(=O)(=O)NC(C)c1ccccc1 (stereo not given) | -7 | 8 | -4 | 1 | 13 | 99*
COC(=O)c1ccccc1NC(=S)N(Cc1ccc2c(c1)OCO2)Cc1cc2cc(OC)ccc2[nH]c1=O | -2 | 75 | -3 | 1 | 73 | 55*
Cc1cc(C)c(S(=O)(=O)N2CCCCC2)c(C)c1N(C)S(=O)(=O)c1ccccc1 | -8 | 77 | -4 | 1 | 77 | 8
CCOC(=O)c1ccc(NC(=S)N2CCSC2c2ccc(Br)cc2)cc1 (stereo not given) | 9 | 70 | 1 | 1 | 67 | 87*
Cc1cccc(-n2c(C)cc(/C=N/NC(=O)c3ccc(CN4CCOCC4)cc3)c2C)c1 | -4 | 46 | -4 | 1 | 50 | 14
CN1CCN(Cc2c(O)ccc3c(=O)c(Oc4ccccc4Cl)c(C(F)(F)F)oc23)CC1 | 0 | 91 | -6 | 1.1 | 90 | 99*
Cc1cc(-c2ccccc2)n(-c2cc(N/N=C/c3ccccc3O)ncn2)n1 | -102 | 7 | 6 | 0.9 | 9 | 100*
CC(=O)Oc1ccc(Cl)cc1/C=C/c1ccc2ccccc2n1 | -2 | 26 | 5 | 0.9 | 29 | 55*
Cc1ccc(/C(N)=N/OC(=O)c2ccc3c(c2)OCO3)cc1 | -16 | 82 | -2 | 1 | 75 | 51*
Cn1c(Cl)c(/C=N/OC(=O)c2ccc(Cl)cc2)c2ccccc21 | 6 | 99 | -1 | 1 | 111 | -5
CCCn1c(SCC(=O)N2CCCc3ccccc32)nc2c1c(=O)n(C)c(=O)n2C | -11 | / | -4 | 1 | / | 2
CC(=O)NC1=C(NC2CCS(=O)(=O)C2)C(=O)c2ccccc2C1=O (stereo not given) | 1 | 45 | 11 | 0.9 | 47 | 11
CCOC(=O)C1=C(C)OC(N)=C(C(=O)OCC)C1c1ccncc1 (stereo not given) | -14 | 97 | -6 | 1.1 | 107 | 31
O=C(NCCCN1CCCCC1)c1ccc2c(=O)n(CCc3ccccc3)c(=O)[nH]c2c1 | 5 | 69 | -2 | 1 | 71 | 57*
CCN(CC)CCN(C(=O)CCOc1ccccc1)c1nc2ccc(F)cc2s1 | -2 | / | -1 | 1 | / | -7
Cc1ccccc1NC(=S)N(Cc1cccnc1)Cc1ccco1 | -15 | 92 | 0 | 1 | 97 | 97*
O=[N+]([O-])c1ccccc1S(=O)(=O)N1CCCCC1 | 3 | 97 | -2 | 1 | 94 | -2
COc1ccc2c(C)cc(SCC(=O)Nc3ccc(Cl)cn3)nc2c1 | -12 | 88 | -4 | 1 | 82 | 59*
Cc1ccc(S(=O)(=O)c2c(N)n(Cc3ccco3)c3nc4ccccc4nc23)cc1C | -1 | 24 | 4 | 1 | 12 | 91*
FC(F)(F)c1nnc(-c2ccccc2)nc1Sc1ccc(Cl)cc1 | -2 | 87 | 4 | 1 | 84 | 31
SMILES | TNAP inh noacc | bCat KO growth | TNAP inh hi DEA | TNAP act hiacc | HCT116 PTEN-null | Lmaj promast
COc1ccc2[nH]c(=O)c(CN(C3CCCCC3)C(c3nnnn3Cc3ccco3)C(C)C)cc2c1 (stereo not given) | -9 | 50 | -7 | 1.1 | 47 | 65*
O=C(Nc1ccc2c(c1)CCC2)Nc1ccc2c(c1)OCO2 | -6 | / | -2 | 1 | / | -4
O=C(N1CCOCC1)N1CCC(c2nc(-c3ccc(S(=O)(=O)N4CCOCC4)cc3)no2)CC1 | -9 | 84 | -5 | 1.1 | 83 | 11
CN(C)CC(C(=O)c1ccccc1)c1ccccc1 (stereo not given) | -10 | 1.4* | 1 | 1 | 1.0* | 100*
Nc1c(-c2ccccc2)n[nH]c1-c1ccccc1 | 89* | 104 | -2 | 1 | 96 | -1
NS(=O)(=O)c1ccc(NC(=O)CSc2nc3ccccc3[nH]2)cc1 | 2 | / | 0 | 1 | / | -3
Cc1ccc(S(=O)(=O)CCC(=O)Nc2cccc([N+](=O)[O-])c2)cc1 | -5 | / | 1 | 1 | / | 1
CC(=O)c1cccc(CN2CCCC(CCC(=O)NCc3ccc(F)c(F)c3)C2)c1 (stereo not given) | -4 | / | 0 | 1 | / | 98*
CCCn1ncc(CN2CCN(CCc3ccccc3)C(CCO)C2)c1C (stereo not given) | 0 | / | 0 | 1 | / | 60*
CN(/C(=N\S(=O)(=O)c1ccccc1)c1ccccc1)c1ccc(O)cc1 | -12 | / | 0 | 1 | / | -6
Cc1ccc(S(=O)(=O)N/N=C/c2ccc(O)c(O)c2)cc1[N+](=O)[O-] | 67* | / | 2 | 1 | / | -21
CC1Cc2ccccc2N1C(=O)COC(=O)c1ccc(Cl)nc1 (stereo not given) | -10 | / | -4 | 1 | / | -3
COc1ccc(N2C(=O)CC(NNC(=O)c3ccc(Br)s3)C2=O)cc1 (stereo not given) | -45 | / | -1 | 1 | / | -6
N#CC1(Cc2ccc([N+](=O)[O-])cc2)c2ccccc2C=CN1C(=O)c1ccccc1 (stereo not given) | -5 | 83 | -2 | 1 | 75 | 51*
O=C(Nc1n[nH]c(C2CCCCC2)n1)C1CCCCC1 | 72* | 89 | -1 | 1 | 92 | 1
CCOc1ccc(NC(=S)N(CCc2c(C)[nH]c3ccccc23)Cc2ccco2)cc1 | -3 | 63 | -7 | 1.1 | 58 | 27
Cc1cccc(C(=O)NC(=S)Nc2ccc(S(=O)(=O)N3CCCCC3)cc2)c1 | 13 | 91 | 6 | 0.9 | 87 | 100*
CC1CCCCC1NCC#CCOc1ccc(Cl)cc1 (stereo not given) | -12 | / | -5 | 1.1 | / | 83*
Cc1ccc(C(=O)N2N=C3c4ccccc4S(=O)(=O)N3[C@H]2N(C)C)cc1 | -8 | / | -7 | 1.1 | / | -4
O=C1CN(C(=O)c2cc3ccccc3o2)c2ccccc2N1 | -4 | 96 | 2 | 1 | 90 | -3
Oc1c(N=NC(=S)Nc2ccccc2F)c2ccccc2n1Cc1ccccc1 | 11 | / | 16 | 0.8 | / | 96*
O=C1CC(N2CCN(C/C=C/c3ccccc3)CC2)C(=O)N1CCc1ccccc1 (stereo not given) | -7 | 62 | 0 | 1 | 75 | 93*
O=C(c1ccc(C(F)(F)F)cc1)C1CCCN(Cc2cccn2-c2ncccn2)C1 (stereo not given) | -3 | / | 0 | 1 | / | 71*
Cc1onc(-c2c(Cl)cccc2Cl)c1C(=O)NCCCN1CCOCC1 | -13 | 87 | -2 | 1 | 89 | 88*

Bioassay records (PubChem)
